The target of data set [1] is T1, Histamine H3 receptor (Homo sapiens, UniProt Q9Y5N1). Kind of data set: Displacement of [3H]N-alpha-methylhistamine from human histamine H3 receptor expressed in SK-N-MC cells. The class given is cell-based. Put shortly: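 Membranes prepared from SK-N-MC cells expressing human H3 receptor, homogenized in 50 mM Tris/5 mM EDTA, pH 7.4. Incubated with 0.8 nM [3H]-N-alpha-methylhistamine ± compound, 60 min, 25 °C. Filtration over polyethylenimine-treated glass fiber filters with four ice-cold washes. Nonspecific binding defined with 10 µM histamine.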

Data set [2] addresses T1, Histamine H3 receptor. Kind of data set: Antagonist activity at human histamine H3 receptor expressed in SK-N-MC cells assessed as inhibition of forskolin-stimulated cAMP accumulation treated 10 min before histamine challenge. The format is functional, cell-based. Particulars: read-out: pA2 (converted). An outline of the steps: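 SK-N-MC sublines stably carrying human H3 receptor plus a beta-galactosidase reporter driven by multiple cAMP responsive elements. Antagonist added 10 min before histamine; forskolin (5 µM final) 5 min after histamine; 6 h at 37 °C. Lysis, then chlorophenol red beta-D-galactopyranoside substrate, absorbance 570 nm. pA2 from Schild regression of rightward shifts in histamine curves; mean of at least three determinations.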
(In general: Cyclic AMP is a second messenger, typically raised through Gs and lowered through Gi signalling.)

In data set [3] the target is Cytochrome P450 2C9 (Homo sapiens, UniProt P11712). Nature of the data set: Inhibition of CPY2C9 at >40 uM.
The target in data set [4] is T2, hERG (KCNH2) (Homo sapiens, UniProt Q12809). Nature of the data set: Inhibition of human ERG at 3 uM. As to conditions: read-out: Activity.
Data set [5] has as its target Cytochrome P450 2C19 (Homo sapiens, UniProt P33261). Kind of data set: Inhibition of CPY2C19 at >40 uM.
For data set [6], the target named is Cytochrome P450 2D6 (Homo sapiens, UniProt P10635). Kind of data set: Inhibition of CPY2D6 at >40 uM.
Data set [7] deals with Rattus norvegicus. Kind of data set: Wake promoting activity in Sprague-Dawley rat assessed as effect on rapid eye movement sleep at 10 mg/kg, sc. The format is functional, organism-based. Also noted: dose 10 mg/kg. Put shortly: (§1)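 Male adult Sprague-Dawley rats chronically implanted with EEG/EMG electrodes, given 10 mg/kg s.c. or saline vehicle 2 h after light-phase onset. Recording for 8 h, visually scored in 10 s epochs as wake, NREM or REM. Time per 1 h interval as % of recording time; n = 5 animals; vehicle vs compound by paired t-test.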

In data set [8] the target is T3, Histamine H3 receptor (Rattus norvegicus, UniProt Q9QYN8). Kind of data set: Antagonist activity at rat H3 receptor expressed in SK-N-MC cells assessed as inhibition of forskolin-stimulated cAMP accumulation treated 10 min before histamine challenge. As to conditions: read-out: pA2 (converted). The class given is functional, cell-based.
Data set [9] deals with Cytochrome P450 3A4 (Homo sapiens, UniProt P08684). Kind of data set: Inhibition of CPY3A4 at >40 uM.
Data set [10] has as its target T3, Histamine H3 receptor. Kind of data set: Displacement of [3H]N-alpha-methylhistamine from rat histamine H3 receptor expressed in SK-N-MC cells. The class given is cell-based. Put shortly: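 Membranes from homogenized SK-N-MC cells expressing the rat H3 receptor, in 50 mM Tris/5 mM EDTA pH 7.4. Incubated with 0.8 nM [3H]-Nα-methylhistamine ± compound for 60 min at 25 °C, then filtered and washed with ice-cold buffer. Nonspecific binding was defined with 10 μM histamine.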
On the technique in general: In a radioligand displacement assay an active substance lowers the binding of a labelled ligand.

Data set [11] concerns Rattus norvegicus. Kind of data set: Ex vivo histamine H3 receptor occupancy in rat striatum at 30 mg/kg, po after 1 hr. The class given is functional. An outline of the steps:
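Ex vivo autoradiography in rat striatum, coronal sections, using [3H]-R-alpha-methylhistamine as radioligand. Oral dosing at 0.1, 0.3, 1, 3, 10 or 30 mg/kg; brains taken 1 h post-dose to measure H3 receptor occupancy.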

In data set [12] the target is T2, hERG (KCNH2). Nature of the data set: Inhibition of human ERG at 10 uM. As to conditions: read-out: Activity.
The target of data set [13] is T4, Cytochrome P450 1A2 (Homo sapiens, UniProt P05177).
T4 sequence (P05177 whole entry): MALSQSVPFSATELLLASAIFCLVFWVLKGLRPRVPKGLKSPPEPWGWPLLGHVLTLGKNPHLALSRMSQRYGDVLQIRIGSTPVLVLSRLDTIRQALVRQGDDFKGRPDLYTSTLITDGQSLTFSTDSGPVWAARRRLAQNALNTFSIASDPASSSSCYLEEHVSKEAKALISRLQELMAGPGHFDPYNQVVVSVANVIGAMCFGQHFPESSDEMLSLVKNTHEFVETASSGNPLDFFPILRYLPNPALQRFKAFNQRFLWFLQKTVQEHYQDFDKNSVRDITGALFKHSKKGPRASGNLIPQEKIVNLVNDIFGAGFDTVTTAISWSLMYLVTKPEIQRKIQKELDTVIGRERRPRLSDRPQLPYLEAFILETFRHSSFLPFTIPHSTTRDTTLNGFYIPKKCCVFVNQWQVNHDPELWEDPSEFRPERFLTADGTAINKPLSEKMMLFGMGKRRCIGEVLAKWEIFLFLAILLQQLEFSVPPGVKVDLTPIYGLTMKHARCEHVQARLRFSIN
Nature of the data set: Inhibition of CPY1A2 at >40 uM.

Data set [14] in a line: Half life in po dosed rat. The class given is ADME, organism-based. As to conditions: in vivo.
In data set [15] the test system is Rattus norvegicus. Kind of data set: Wake promoting activity in Sprague-Dawley rat assessed as decrease in non-rapid eye movement sleep at 10 mg/kg, sc. The format is functional, organism-based. Also noted: dose 10 mg/kg. Put shortly:
as §1

Data set [16] in a line: Oral bioavailability in rat. The class given is ADME, organism-based. Particulars: in vivo.
For data set [17], the target named is Histamine H1 receptor (Homo sapiens, UniProt P35367). Kind of data set: Displacement of […] from histamine H1 receptor expressed in SK-N-MC cells. The class given is cell-based.
Data set [18] has as its target Histamine H4 receptor (Homo sapiens, UniProt Q9H3N8). Kind of data set: Displacement of […] from histamine H4 receptor expressed in SK-N-MC cells. The class given is cell-based.

pKi: −log10 of the molar value. Calls of active or inactive are those of the source. The rule behind the calls is not given here. Some results are limits rather than exact numbers.

Usually pKi stands for the negative decadic logarithm of the Ki, by convention in mol/L. In general, ED50 refers to the dose at which the effect has come halfway, by size or by number of responders. High values mean weaker potency, low ones greater potency. Broadly, the half-life is how long it takes for the measured level to halve. Read a low half-life as rapid decline. Broadly, the bioavailability is the share of a dose that reaches the circulation, judged against a reference dose that is usually intravenous. Read a low bioavailability as little systemic uptake.

T1 sequence (Q9Y5N1 whole entry): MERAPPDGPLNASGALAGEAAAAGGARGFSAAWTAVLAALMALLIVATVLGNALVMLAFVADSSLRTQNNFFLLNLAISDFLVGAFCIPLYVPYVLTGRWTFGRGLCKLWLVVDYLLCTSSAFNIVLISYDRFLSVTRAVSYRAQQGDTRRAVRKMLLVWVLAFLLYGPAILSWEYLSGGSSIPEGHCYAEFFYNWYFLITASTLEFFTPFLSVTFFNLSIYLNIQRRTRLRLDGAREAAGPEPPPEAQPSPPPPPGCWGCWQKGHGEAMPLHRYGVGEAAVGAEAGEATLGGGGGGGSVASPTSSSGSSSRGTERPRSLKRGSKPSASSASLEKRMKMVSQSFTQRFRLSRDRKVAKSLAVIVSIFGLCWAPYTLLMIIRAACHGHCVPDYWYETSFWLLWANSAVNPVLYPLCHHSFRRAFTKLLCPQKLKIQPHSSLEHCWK
T3 sequence (Q9QYN8 whole entry): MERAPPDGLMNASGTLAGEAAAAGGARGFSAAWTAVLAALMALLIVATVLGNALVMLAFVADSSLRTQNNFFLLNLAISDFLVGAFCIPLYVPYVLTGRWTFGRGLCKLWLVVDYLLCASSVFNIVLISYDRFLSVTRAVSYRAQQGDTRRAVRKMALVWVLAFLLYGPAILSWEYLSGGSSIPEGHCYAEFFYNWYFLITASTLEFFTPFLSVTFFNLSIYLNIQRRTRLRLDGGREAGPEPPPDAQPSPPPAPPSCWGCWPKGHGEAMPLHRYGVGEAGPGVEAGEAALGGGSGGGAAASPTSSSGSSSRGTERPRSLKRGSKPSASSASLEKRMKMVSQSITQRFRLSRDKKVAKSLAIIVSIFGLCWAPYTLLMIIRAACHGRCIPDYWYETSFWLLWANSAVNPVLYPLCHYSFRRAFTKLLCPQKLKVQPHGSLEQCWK
T2 sequence (Q12809 whole entry): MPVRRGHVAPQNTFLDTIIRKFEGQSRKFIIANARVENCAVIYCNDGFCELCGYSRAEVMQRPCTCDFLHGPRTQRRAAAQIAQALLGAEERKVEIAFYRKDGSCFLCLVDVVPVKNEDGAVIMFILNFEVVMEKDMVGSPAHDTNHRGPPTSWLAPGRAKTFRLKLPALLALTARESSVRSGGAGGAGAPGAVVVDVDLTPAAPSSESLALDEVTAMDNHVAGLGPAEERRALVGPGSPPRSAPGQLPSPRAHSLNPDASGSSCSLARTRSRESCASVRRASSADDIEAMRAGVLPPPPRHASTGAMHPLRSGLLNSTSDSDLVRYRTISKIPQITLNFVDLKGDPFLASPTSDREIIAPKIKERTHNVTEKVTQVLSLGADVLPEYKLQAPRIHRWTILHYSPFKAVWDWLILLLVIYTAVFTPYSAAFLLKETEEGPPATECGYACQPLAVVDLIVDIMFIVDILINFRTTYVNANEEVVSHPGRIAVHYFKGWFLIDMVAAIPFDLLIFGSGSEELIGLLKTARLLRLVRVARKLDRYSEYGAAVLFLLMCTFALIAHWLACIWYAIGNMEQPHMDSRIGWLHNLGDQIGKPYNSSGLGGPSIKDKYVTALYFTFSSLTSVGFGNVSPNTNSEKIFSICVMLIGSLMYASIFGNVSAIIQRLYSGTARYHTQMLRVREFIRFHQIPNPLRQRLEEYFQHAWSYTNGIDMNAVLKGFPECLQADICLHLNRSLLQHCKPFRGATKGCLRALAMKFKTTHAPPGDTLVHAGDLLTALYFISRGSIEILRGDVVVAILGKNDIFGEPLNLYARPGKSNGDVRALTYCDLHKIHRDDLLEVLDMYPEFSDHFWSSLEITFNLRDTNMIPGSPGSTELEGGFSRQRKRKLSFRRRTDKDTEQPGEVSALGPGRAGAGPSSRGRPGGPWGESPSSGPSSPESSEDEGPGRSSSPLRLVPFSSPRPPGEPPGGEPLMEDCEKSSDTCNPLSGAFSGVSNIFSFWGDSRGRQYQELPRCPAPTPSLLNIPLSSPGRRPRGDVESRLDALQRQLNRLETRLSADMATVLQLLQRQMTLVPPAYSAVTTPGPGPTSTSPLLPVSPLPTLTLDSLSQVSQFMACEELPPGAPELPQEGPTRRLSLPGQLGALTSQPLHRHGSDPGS
Histamine H4 receptor, sequence (Q9H3N8 whole entry): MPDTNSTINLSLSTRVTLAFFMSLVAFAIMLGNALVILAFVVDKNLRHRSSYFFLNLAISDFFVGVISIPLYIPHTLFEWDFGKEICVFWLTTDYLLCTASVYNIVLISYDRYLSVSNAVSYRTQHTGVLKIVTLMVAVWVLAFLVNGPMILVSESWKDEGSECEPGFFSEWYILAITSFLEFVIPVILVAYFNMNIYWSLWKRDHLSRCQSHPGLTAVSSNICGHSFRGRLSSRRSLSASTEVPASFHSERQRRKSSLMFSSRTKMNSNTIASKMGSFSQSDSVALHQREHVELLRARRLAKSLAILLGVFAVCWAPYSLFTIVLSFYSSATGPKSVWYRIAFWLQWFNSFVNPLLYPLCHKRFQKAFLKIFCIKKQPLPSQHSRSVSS
Cytochrome P450 3A4, sequence (P08684 whole entry): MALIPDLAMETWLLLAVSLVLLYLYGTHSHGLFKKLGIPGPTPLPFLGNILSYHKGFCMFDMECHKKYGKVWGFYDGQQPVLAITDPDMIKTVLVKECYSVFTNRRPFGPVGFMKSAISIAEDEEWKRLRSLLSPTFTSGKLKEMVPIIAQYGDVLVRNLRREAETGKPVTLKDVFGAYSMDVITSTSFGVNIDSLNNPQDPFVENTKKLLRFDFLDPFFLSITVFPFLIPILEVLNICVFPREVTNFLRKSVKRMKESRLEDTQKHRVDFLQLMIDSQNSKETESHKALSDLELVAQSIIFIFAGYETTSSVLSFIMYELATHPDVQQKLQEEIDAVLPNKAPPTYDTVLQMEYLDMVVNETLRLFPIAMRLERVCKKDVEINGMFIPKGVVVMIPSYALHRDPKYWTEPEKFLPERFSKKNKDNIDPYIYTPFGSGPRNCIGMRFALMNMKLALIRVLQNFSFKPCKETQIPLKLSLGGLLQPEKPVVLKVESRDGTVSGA
Histamine H1 receptor, sequence (P35367 whole entry): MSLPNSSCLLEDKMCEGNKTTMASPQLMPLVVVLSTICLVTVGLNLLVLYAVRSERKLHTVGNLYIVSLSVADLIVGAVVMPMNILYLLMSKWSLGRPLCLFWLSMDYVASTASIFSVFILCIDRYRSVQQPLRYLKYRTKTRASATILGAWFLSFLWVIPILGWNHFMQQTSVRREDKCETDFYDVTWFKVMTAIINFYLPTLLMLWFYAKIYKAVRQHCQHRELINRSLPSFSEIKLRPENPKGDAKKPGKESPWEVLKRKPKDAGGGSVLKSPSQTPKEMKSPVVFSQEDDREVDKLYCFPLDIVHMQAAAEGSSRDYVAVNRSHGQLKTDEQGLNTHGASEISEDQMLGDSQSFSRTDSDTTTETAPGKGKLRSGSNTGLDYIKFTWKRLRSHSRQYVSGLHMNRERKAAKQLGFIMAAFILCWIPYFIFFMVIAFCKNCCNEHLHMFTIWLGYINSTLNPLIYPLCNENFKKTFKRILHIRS
Cytochrome P450 2D6, sequence (P10635 whole entry): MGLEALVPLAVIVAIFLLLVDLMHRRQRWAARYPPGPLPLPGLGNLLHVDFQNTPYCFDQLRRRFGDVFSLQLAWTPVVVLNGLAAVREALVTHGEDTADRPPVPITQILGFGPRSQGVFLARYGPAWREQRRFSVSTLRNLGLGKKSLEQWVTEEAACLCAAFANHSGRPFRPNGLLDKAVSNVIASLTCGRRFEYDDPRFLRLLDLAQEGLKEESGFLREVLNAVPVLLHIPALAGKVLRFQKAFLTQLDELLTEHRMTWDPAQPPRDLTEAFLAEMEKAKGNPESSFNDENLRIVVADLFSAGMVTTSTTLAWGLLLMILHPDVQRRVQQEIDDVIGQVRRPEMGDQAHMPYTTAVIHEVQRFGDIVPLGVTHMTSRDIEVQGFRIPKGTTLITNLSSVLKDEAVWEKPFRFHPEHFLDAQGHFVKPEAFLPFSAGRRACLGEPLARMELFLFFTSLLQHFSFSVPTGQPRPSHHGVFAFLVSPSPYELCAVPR
Cytochrome P450 2C19, sequence (P33261 whole entry): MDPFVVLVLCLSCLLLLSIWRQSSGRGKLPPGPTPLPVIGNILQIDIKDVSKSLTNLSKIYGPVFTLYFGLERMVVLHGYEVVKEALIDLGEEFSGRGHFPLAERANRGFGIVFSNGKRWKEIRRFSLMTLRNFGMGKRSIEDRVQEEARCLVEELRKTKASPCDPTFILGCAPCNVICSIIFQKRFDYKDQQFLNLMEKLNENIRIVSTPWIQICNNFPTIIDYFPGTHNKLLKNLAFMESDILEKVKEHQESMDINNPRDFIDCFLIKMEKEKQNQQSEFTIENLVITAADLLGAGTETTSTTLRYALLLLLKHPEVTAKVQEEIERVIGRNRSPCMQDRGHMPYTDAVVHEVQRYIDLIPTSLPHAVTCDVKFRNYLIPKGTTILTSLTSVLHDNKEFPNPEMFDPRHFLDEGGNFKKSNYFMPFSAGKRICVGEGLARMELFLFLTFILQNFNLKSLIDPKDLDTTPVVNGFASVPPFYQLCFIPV
Cytochrome P450 2C9, sequence (P11712 whole entry): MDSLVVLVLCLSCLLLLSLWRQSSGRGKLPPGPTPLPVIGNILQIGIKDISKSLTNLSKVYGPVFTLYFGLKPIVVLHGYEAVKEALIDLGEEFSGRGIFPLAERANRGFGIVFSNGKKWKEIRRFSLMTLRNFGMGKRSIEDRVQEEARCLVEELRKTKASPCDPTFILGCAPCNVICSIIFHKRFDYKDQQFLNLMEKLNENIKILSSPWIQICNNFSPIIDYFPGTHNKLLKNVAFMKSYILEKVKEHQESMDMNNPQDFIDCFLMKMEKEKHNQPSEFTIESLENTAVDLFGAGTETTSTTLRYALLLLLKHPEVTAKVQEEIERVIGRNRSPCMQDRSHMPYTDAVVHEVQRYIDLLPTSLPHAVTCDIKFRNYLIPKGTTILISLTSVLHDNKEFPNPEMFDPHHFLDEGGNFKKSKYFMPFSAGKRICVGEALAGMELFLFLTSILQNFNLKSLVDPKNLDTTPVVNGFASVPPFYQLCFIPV

`C(#Cc1cccc(CN2CCCC2)c1)CCN1CCCCC1` showed a pKi in data set [1] of 7.09.
For the compound `C(#Cc1cccc(CN2CCCCC2)c1)CCN1CCOCC1`, the pKi in data set [1] was 7.84. Against the preceding compound, the pKi is 0.75 log units higher.
Turning to `CCN(CC)CCC#Cc1ccc(CN2CCCCC2)cc1`, the pKi in data set [1] was 8.87.
As for `C(#Cc1cccc(CN2CCCCC2)c1)CCN1CCCCC1`, in data set [2], the Kb is 0.0813 nM. This compound showed a pKi in [1] of 9.11.
In data set [1], `CN(C)Cc1ccc(C#CCCN2CCCCC2)cc1` had a negative logarithm of the Ki (pKi) of 9.04.
On to `C(#Cc1ccc(CN2CCCC2)cc1)CCN1CCCCC1`, for which the pKi in data set [1] is 9.21.
Regarding `CN1CCN(Cc2ccc(C#CCCN3CCCCC3)cc2)CC1`, in data set [1], the pKi is 9.01.
In data set [1], `CN1CCN(CCC#Cc2ccc(CN3CCCCC3)cc2)CC1` had a negative-log Ki (pKi) of 8.28. Compared with the last compound, the pKi is 0.73 log units lower.
In the case of `C(#Cc1ccc(CN2CCCCC2)cc1)CCN1CCSCC1`, in data set [1], the negative-log Ki (pKi) is 8.42.
Consider `C(#Cc1ccc(CN2CCC(Cc3ccccc3)CC2)cc1)CCN1CCCCC1`, for which the pKi in [1] is 8.46.
`OC1CCN(Cc2ccc(C#CCCN3CCCCC3)cc2)CC1` had a pKi in data set [1] of 9.05.
The compound `CN1CCN(Cc2cccc(C#CCCN3CCCCC3)c2)CC1` had a negative logarithm of the Ki (pKi) in data set [1] of 9.14.
Still for that read-out and setting: under `NC(=O)C1CCN(Cc2cccc(C#CCCN3CCCCC3)c2)CC1` stands 9.26.
Regarding `C(#Cc1ccc(CN2CCCCC2)cc1)CCN1CCCCC1`, the Kb in data set [2] was 0.148 nM. This compound also showed a negative-log Ki (pKi) in [1] of 9.29.
Regarding `C(#Cc1ccc(CN2CCCCC2)cc1)CCN1CCOCC1`, in data set [1], the pKi was 8.30.
Turning to `C(#Cc1cccc(CN2CCOCC2)c1)CCN1CCCCC1`, the “inhibition (INH)” value in [3], in data set [5], in data set [6], in data set [9] and in data set [13] was “Not Active” each time. The inhibition at 3 µM in [4] was determined as 8.3%. For the same compound, the outcome in [7] was inactive. Besides, the Kb in data set [8] was 4.68 nM. Further, the pKi is 8.15 in data set [10], less than 5.00 in data set [17] and less than 5.00 in data set [18]. This compound gave an ED50 in [11] of 6.5 mg/kg. The inhibition at 10 µM in data set [12] was found to be 13.7%. In data set [14], the half-life is 1.5 h. In addition, in data set [15], the result was Active. This compound also yielded a bioavailability in [16] of 11%.
With `C(#Cc1ccc(CN2CCCCC2)cc1)CCN1CCCC1`, in data set [1], the pKi was 9.17.
Regarding `CC(C)N1CCN(Cc2ccc(C#CCCN3CCCCC3)cc2)CC1`, in data set [1], the pKi is 9.06. The pKi values of the last two compounds are within 0.2 log units of each other.
`NC(=O)C1CCN(Cc2ccc(C#CCCN3CCCCC3)cc2)CC1` gave a negative-log Ki (pKi) in [1] of 9.12.
In turn, `C(#Cc1ccccc1CN1CCCCC1)CCN1CCCCC1` gave a negative-log Ki (pKi) in data set [1] of 7.08.
The same measure, in the same setting: under `C(#Cc1ccc(CN2CCN(Cc3ccccc3)CC2)cc1)CCN1CCCCC1` stands 8.72.
Take `C(#Cc1ccc(CN2CCOCC2)cc1)CCN1CCCCC1`: in data set [2], the Kb was 3.24 nM. The compound further showed a pKi in data set [1] of 8.76.

The values above are taken from ChEMBL document CHEMBL1154085, “Diamine-based human histamine H3 receptor antagonists: (4-aminobutyn-1-yl)benzylamines” (Eur J Med Chem, 2009).
